Laboratory results as given in article PMC4832308 (Cancer, 2015).
Converted amounts (≈) assume the structure as drawn. Where two headings read alike, the source gives them in different places.

What was measured:
pS6RP [1] = assay: blood biomarker analysis by flow cytometry and PK/PD modeling; assay type: in vivo, human; details: for EC50: Homo sapiens, read-out: EC50 for pS6RP inhibition
Method in brief: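 Sodium-heparin patient whole blood, taken predose and 1.5–5 h postdose: 1 h at 37°C, 15-min anti-IgD plus LPS stimulation, lyse/fix, methanol overnight at −80°C, then CD3/CD14/CD20 and phospho-staining and flow cytometry. Bead-calibrated MFI reported as ERF. Baseline-relative change vs plasma drug (chiral LC-MS) was fitted by a direct inhibitory NONMEM model for EC50: p4EBP1 in T cells, pS6RP in B cells and monocytes.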

[2] = test system: non‐Hodgkin lymphoma cell lines; details: cited from earlier work
[3] = test system: U87 glioblastoma multiforme; details: cited from earlier work
pS6RP [4] = assay: immuno‐histochemical staining of tumor biopsies; assay type: in vivo, human; details: pre‐ vs on‐treatment (days 15‐22), HCC and salivary gland tumor, 30‐mg/d cohort
Method in brief: (§1)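 Optional pretreatment and on-treatment (days 15–22) tumor biopsies from 2 patients in the 30-mg/d cohort (HCC and salivary gland tumor). Paraffin-embedded sections were immunostained per antibody (pS6RP, p4EBP1, pAKT, Ki-67) or TUNEL-labelled, then scored by quantitative image analysis.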

[5] = test system: solid tumor lines, including breast, glioma, hepatocellular carcinoma (HCC), and non–small cell lung cancer; details: cited from earlier work
TUNEL‐positive cells = assay: TUNEL staining of tumor biopsies; assay type: in vivo, human; details: HCC and salivary gland tumor samples after treatment
Method in brief: as §1

Ki67 = assay: immuno‐histochemical staining of tumor biopsies; assay type: in vivo, human; details: pre‐ vs on‐treatment (days 15‐22), HCC and salivary gland tumor, 30‐mg/d cohort
Method in brief: as §1

PC3 prostate cancer = details: cited from earlier work
pAKT [6] = assay: blood biomarker analysis by flow cytometry and PK/PD modeling; assay type: in vivo, human; details: for EC50: Homo sapiens, read-out: EC50 for pAKT inhibition
pAKT [7] = assay: immuno‐histochemical staining of tumor biopsies; assay type: in vivo, human; details: pre‐ vs on‐treatment (days 15‐22), HCC and salivary gland tumor, 30‐mg/d cohort
Method in brief: as §1

p4EBP1 = assay: immuno‐histochemical staining of tumor biopsies; assay type: in vivo, human; details: HCC sample after treatment initiation
Method in brief: as §1

[8] = 30‐, 45‐, and 60‐mg dose levels, 3 hours on treatment

## CO[C@H]1CC[C@H](N2C(=O)CNc3ncc(-c4ccc(C(C)(C)O)nc4)nc32)CC1 [CC‐223]
pS6RP [1]; [8]
  pS6RP inhibition in blood cells: > 70%
pS6RP [1]; B-cell
  EC50: 0.0203 µg/mL (≈ 0.0511 µM)
pS6RP [1]; Monocyte
  EC50: 0.174 µg/mL (≈ 0.438 µM)
[2]
  activity against non‐Hodgkin lymphoma cell lines: active
[3]
  single‐agent activity in xenograft model: single‐agent activity
pS6RP [4]
  pS6RP staining in tumor biopsies: Significant inhibition
[5]
  activity against solid tumor lines: active
TUNEL‐positive cells
  TUNEL‐positive cells in tumor biopsies: increase
Ki67
  Ki67 staining in tumor biopsies: Significant inhibition
PC3 prostate cancer
  single‐agent activity in xenograft model: single‐agent activity
pAKT [6]; [8]
  pAKT inhibition in blood cells: > 48%
pAKT [6]; B-cell
  EC50: 0.0504 µg/mL (≈ 0.127 µM)
pAKT [6]; Monocyte
  EC50: 0.085 µg/mL (≈ 0.214 µM)
pAKT [7]
  pAKT staining in tumor biopsies: Significant inhibition
p4EBP1
  p4EBP1 in tumor biopsy: inhibition
